Experimental findings from ChEMBL document CHEMBL1828627, “High-throughput-screening-based identification and structure-activity relationship characterization defined (S)-2-(1-aminoisobutyl)-1-(3-chlorobenzyl)benzimidazole as a highly antimycotic agent nontoxic to cell lines” (J Med Chem, 2011) are described below.

Calls of active or inactive are those of the source.

For the first assay, the system named is Candida albicans. Briefly: Antifungal activity against Candida albicans SC5314 infected in HeLa cells at 20 uM after 5 days by fluorescein diacetate assay.
Conditions: not given
In kind it is functional, organism-based. In a few lines: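 Primary HTS: HeLa cells co-incubated with C. albicans plus a single compound at ~20 μM for 5 days. Viability checked microscopically at 18 h and quantified at day 5 by fluorescein diacetate fluorescence. Wells also scanned visually for yeast growth. Hit criterion: >40% signal relative to the uninfected untreated HeLa (~100%) and infected untreated HeLa (~0%) controls.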
As for `CCC(C)[C@H](N)c1nc2ccccc2n1Cc1cccc(C)c1` (some centres not stated), the inhibition entry is “inactive”.

As to `CCC(C)[C@H](N)c1nc2ccccc2n1Cc1cccc(F)c1` (some centres not stated), the inhibition result was “inactive”.

With `CCC[C@H](N)c1nc2ccccc2n1Cc1cccc(Cl)c1`, the inhibition entry was “inactive”.

In the case of `COc1cccc(Cn2c([C@H](C)N)nc3cc(C(F)(F)F)ccc32)c1`, the inhibition entry was “inactive”.

Consider `CCC(C)[C@H](N)c1nc2cc(Cl)c(Cl)cc2n1Cc1cccc(F)c1` (some centres not stated), for which the inhibition entry was “inactive”.

In the case of `CCC(C)[C@H](N)c1nc2ccccc2n1Cc1cccc(OC)c1` (some centres not stated), the inhibition result was “inactive”.

As to `COc1cccc(Cn2c([C@@H](N)C(C)C)nc3cc(C(F)(F)F)ccc32)c1`, the inhibition entry is “inactive”.

In the case of `CCC(C)[C@H](N)c1nc2ccccc2n1Cc1cccc(Cl)c1` (some centres not stated), the inhibition result was “inactive”.

Consider `COc1cccc(Cn2c([C@H](C)N)nc3cc(Cl)c(Cl)cc32)c1`, for which the inhibition result is “inactive”.

Regarding `CCC(C)[C@H](N)c1nc2cc(Cl)c(Cl)cc2n1Cc1cccc(C)c1` (some centres not stated), the inhibition result was “inactive”.

In the case of `CCC(C)[C@H](N)c1nc2cc(C(F)(F)F)ccc2n1Cc1cccc(F)c1` (some centres not stated), the inhibition result is “inactive”.

As to `CCC[C@H](N)c1nc2ccccc2n1Cc1cccc(F)c1`, the inhibition entry is “inactive”.

Turning to `CC(C)C[C@H](N)c1nc2cc(C(F)(F)F)ccc2n1Cc1ccc(Cl)cc1`, the inhibition entry is “inactive”.

Turning to `CCC[C@H](N)c1nc2cc(Cl)c(Cl)cc2n1Cc1cccc(OC)c1`, the inhibition entry is “inactive”.

In the case of `CC(C)(N)c1nc2ccccc2n1Cc1cccc(Cl)c1`, the inhibition entry was “inactive”.

For the compound `CC(C)[C@H](N)c1nc2cc(C(F)(F)F)ccc2n1Cc1ccc(Cl)cc1`, the inhibition result was “inactive”.

With `COc1cccc(Cn2c([C@@H](N)CC(C)C)nc3cc(C(F)(F)F)ccc32)c1`, the inhibition entry was “inactive”.

Consider `COc1cccc(Cn2c([C@@H](N)C(C)C)nc3cc(Cl)c(Cl)cc32)c1`, for which the inhibition result was “inactive”.

Turning to `C[C@H](N)c1nc2ccccc2n1Cc1ccc(Cl)cc1`, the inhibition entry was “inactive”.

`CCC(C)[C@H](N)c1nc2cc(Cl)c(Cl)cc2n1Cc1cccc(Cl)c1` (some centres not stated): the inhibition result is “inactive”.

As to `COc1cccc(Cn2c([C@@H](N)CC(C)C)nc3ccccc32)c1`, the inhibition entry was “inactive”.

Take `C[C@H](N)c1nc2cc(C(F)(F)F)ccc2n1Cc1ccc(Cl)cc1`: the inhibition entry is “inactive”.

On to `Cc1cccc(Cn2c([C@@H](N)C(C)C)nc3cc(C(F)(F)F)ccc32)c1`, for which the inhibition result was “inactive”.

As for `COc1cccc(Cn2c(C(C)(C)N)nc3cc(C(F)(F)F)ccc32)c1`, the inhibition entry was “inactive”.

Consider `CC(C)(N)c1nc2cc(Cl)c(Cl)cc2n1Cc1ccc(Cl)cc1`, for which the inhibition result is “inactive”.

As to `C[C@H](N)c1nc2ccccc2n1Cc1cccc(F)c1`, the inhibition entry is “inactive”.

Take `CCC[C@H](N)c1nc2cc(C(F)(F)F)ccc2n1Cc1cccc(OC)c1`: the inhibition entry is “inactive”.

On to `COc1cccc(Cn2c(C(C)(C)N)nc3ccccc32)c1`, for which the inhibition result is “inactive”.

Regarding `C[C@H](N)c1nc2cc(Cl)c(Cl)cc2n1Cc1cccc(Cl)c1`, the inhibition entry was “inactive”.

Take `CC(C)C[C@H](N)c1nc2cc(Cl)c(Cl)cc2n1Cc1cccc(F)c1`: the inhibition result is “inactive”.

As to `CCC[C@H](N)c1nc2cc(C(F)(F)F)ccc2n1Cc1ccc(Cl)cc1`, the inhibition entry was “inactive”.

With `CCC(C)[C@H](N)c1nc2ccccc2n1Cc1ccc(Cl)cc1` (some centres not stated), the inhibition result was “inactive”.

On to `CC(C)(N)c1nc2cc(Cl)c(Cl)cc2n1Cc1cccc(F)c1`, for which the inhibition entry is “inactive”.

In the case of `CCC[C@H](N)c1nc2cc(Cl)c(Cl)cc2n1Cc1cccc(C)c1`, the inhibition entry is “inactive”.

For the compound `COc1cccc(Cn2c([C@@H](N)C(C)C)nc3ccccc32)c1`, the inhibition result is “inactive”.

On to `Cc1cccc(Cn2c(C(C)(C)N)nc3cc(Cl)c(Cl)cc32)c1`, for which the inhibition entry was “inactive”.

Consider `CC(C)(N)c1nc2cc(C(F)(F)F)ccc2n1Cc1cccc(F)c1`, for which the inhibition result is “inactive”.

Consider `CCC[C@H](N)c1nc2cc(Cl)c(Cl)cc2n1Cc1cccc(F)c1`, for which the inhibition result is “inactive”.

`CC(C)[C@H](N)c1nc2cc(C(F)(F)F)ccc2n1Cc1cccc(Cl)c1`: the inhibition result is “inactive”.

On to `CC(C)(N)c1nc2ccccc2n1Cc1cccc(F)c1`, for which the inhibition result is “inactive”.

With `CCC[C@H](N)c1nc2cc(C(F)(F)F)ccc2n1Cc1cccc(F)c1`, the inhibition result was “inactive”.

Regarding `CCC(C)[C@H](N)c1nc2cc(C(F)(F)F)ccc2n1Cc1cccc(C)c1` (some centres not stated), the inhibition entry was “inactive”.

Turning to `CC(C)C[C@H](N)c1nc2ccccc2n1Cc1cccc(F)c1`, the inhibition result is “inactive”.

`CC(C)C[C@H](N)c1nc2cc(Cl)c(Cl)cc2n1Cc1cccc(Cl)c1`: the inhibition result was “inactive”.

In the case of `COc1cccc(Cn2c(C(C)(C)N)nc3cc(Cl)c(Cl)cc32)c1`, the inhibition result was “inactive”.

In the case of `CCC(C)[C@H](N)c1nc2cc(C(F)(F)F)ccc2n1Cc1cccc(Cl)c1` (some centres not stated), the inhibition result is “inactive”.

On to `Cc1cccc(Cn2c([C@@H](N)CC(C)C)nc3cc(C(F)(F)F)ccc32)c1`, for which the inhibition result was “inactive”.

Consider `CCC[C@H](N)c1nc2cc(Cl)c(Cl)cc2n1Cc1cccc(Cl)c1`, for which the inhibition entry is “inactive”.

As to `C[C@H](N)c1nc2cc(Cl)c(Cl)cc2n1Cc1ccc(Cl)cc1`, the inhibition result was “inactive”.

Take `Cc1cccc(Cn2c(C(C)(C)N)nc3ccccc32)c1`: the inhibition entry was “inactive”.

`CC(C)C[C@H](N)c1nc2ccccc2n1Cc1cccc(Cl)c1`: the inhibition result is “inactive”.

For the compound `CC(C)(N)c1nc2cc(C(F)(F)F)ccc2n1Cc1ccc(Cl)cc1`, the inhibition entry was “inactive”.

For `Cc1cccc(Cn2c([C@H](C)N)nc3cc(Cl)c(Cl)cc32)c1`, the inhibition result is “inactive”.

Regarding `C[C@H](N)c1nc2cc(Cl)c(Cl)cc2n1Cc1cccc(F)c1`, the inhibition entry is “inactive”.

On to `CC(C)C[C@H](N)c1nc2cc(C(F)(F)F)ccc2n1Cc1cccc(F)c1`, for which the inhibition result is “inactive”.

As for `Cc1cccc(Cn2c([C@@H](N)CC(C)C)nc3ccccc32)c1`, the inhibition entry was “inactive”.

With `CC(C)[C@H](N)c1nc2cc(Cl)c(Cl)cc2n1Cc1ccc(Cl)cc1`, the inhibition result was “inactive”.

For the compound `CCC(C)[C@H](N)c1nc2cc(Cl)c(Cl)cc2n1Cc1cccc(OC)c1` (some centres not stated), the inhibition result was “inactive”.

On to `COc1cccc(Cn2c([C@H](C)N)nc3ccccc32)c1`, for which the inhibition entry was “inactive”.

Turning to `Cc1cccc(Cn2c([C@@H](N)CC(C)C)nc3cc(Cl)c(Cl)cc32)c1`, the inhibition result is “inactive”.

For `Cc1cccc(Cn2c([C@@H](N)C(C)C)nc3cc(Cl)c(Cl)cc32)c1`, the inhibition entry was “inactive”.

As to `CCC(C)[C@H](N)c1nc2cc(C(F)(F)F)ccc2n1Cc1ccc(Cl)cc1` (some centres not stated), the inhibition result is “inactive”.

Consider `CC(C)(N)c1nc2cc(Cl)c(Cl)cc2n1Cc1cccc(Cl)c1`, for which the inhibition result was “inactive”.

Turning to `CC(C)C[C@H](N)c1nc2cc(Cl)c(Cl)cc2n1Cc1ccc(Cl)cc1`, the inhibition result is “inactive”.

For the compound `CC(C)[C@H](N)c1nc2ccccc2n1Cc1ccc(Cl)cc1`, the inhibition entry was “inactive”.

`CC(C)[C@H](N)c1nc2cc(C(F)(F)F)ccc2n1Cc1cccc(F)c1`: the inhibition result is “inactive”.

Consider `CCC(C)[C@H](N)c1nc2cc(C(F)(F)F)ccc2n1Cc1cccc(OC)c1` (some centres not stated), for which the inhibition entry was “inactive”.

As for `COc1cccc(Cn2c([C@@H](N)CC(C)C)nc3cc(Cl)c(Cl)cc32)c1`, the inhibition result is “inactive”.

Regarding `CCC[C@H](N)c1nc2cc(Cl)c(Cl)cc2n1Cc1ccc(Cl)cc1`, the inhibition entry was “inactive”.

Turning to `C[C@H](N)c1nc2cc(C(F)(F)F)ccc2n1Cc1cccc(F)c1`, the inhibition result is “inactive”.

As for `CC(C)(N)c1nc2cc(C(F)(F)F)ccc2n1Cc1cccc(Cl)c1`, the inhibition entry is “inactive”.

Regarding `CCC[C@H](N)c1nc2ccccc2n1Cc1cccc(OC)c1`, the inhibition entry was “inactive”.

For `CCC[C@H](N)c1nc2cc(C(F)(F)F)ccc2n1Cc1cccc(Cl)c1`, the inhibition result is “inactive”.

For `Cc1cccc(Cn2c(C(C)(C)N)nc3cc(C(F)(F)F)ccc32)c1`, the inhibition entry was “inactive”.

As to `CC(C)[C@H](N)c1nc2cc(Cl)c(Cl)cc2n1Cc1cccc(F)c1`, the inhibition entry is “inactive”.

Take `CC(C)[C@H](N)c1nc2cc(Cl)c(Cl)cc2n1Cc1cccc(Cl)c1`: the inhibition result is “inactive”.

On to `C[C@H](N)c1nc2cc(C(F)(F)F)ccc2n1Cc1cccc(Cl)c1`, for which the inhibition result was “inactive”.

Regarding `Cc1cccc(Cn2c([C@H](C)N)nc3cc(C(F)(F)F)ccc32)c1`, the inhibition entry is “inactive”.

`CCC[C@H](N)c1nc2cc(C(F)(F)F)ccc2n1Cc1cccc(C)c1`: the inhibition entry was “inactive”.

Consider `CCC(C)[C@H](N)c1nc2cc(Cl)c(Cl)cc2n1Cc1ccc(Cl)cc1` (some centres not stated), for which the inhibition result was “inactive”.

Consider `CC(C)C[C@H](N)c1nc2cc(C(F)(F)F)ccc2n1Cc1cccc(Cl)c1`, for which the inhibition result was “inactive”.

The next assay deals with Candida albicans. The assay can be described thus: Antifungal activity against Candida albicans SC5314 infected in HeLa cells after 5 days by fluorescein diacetate assay. In kind it is functional, organism-based. The note with it: Candida albicans, SC5314, HeLa, 120 h; read-out: IC50. In a few lines: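 HeLa cells co-incubated with C. albicans and compound for 5 days. Dose–response from resynthesized compounds. Host-cell viability checked microscopically at 18 h, then quantified at day 5 by fluorescein diacetate conversion to a fluorophore by live cells. Wells also inspected visually for yeast growth. Controls: untreated uninfected HeLa (~100%) and untreated infected HeLa (~0%). IC50 derived from infected cells; CC50 as half-maximal cytotoxic concentration.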
As to `C[C@@H]1[C@H](O)[C@@H](C)/C=C/C=C/C=C/C=C/C=C/C=C/C=C/[C@H](O[C@@H]2O[C@H](C)[C@@H](O)[C@H](N)[C@@H]2O)C[C@@H]2O[C@](O)(C[C@@H](O)C[C@@H](O)[C@H](O)CC[C@@H](O)C[C@@H](O)CC(=O)O[C@H]1C)C[C@H](O)[C@H]2C(=O)O` [AMPHOTERICIN B], the IC50 was 500 nM.
